# Assay results from different studies.
# Target: Serine/threonine-protein kinase 26 (STK26, Homo sapiens, UniProt Q9P289)
SMILES,assay,setting,remaining binding
COc1ncc2cc3ccccc3nc2c1C#N,"cell-free assay, competition with immobilised ligand",5 µM,100%
CS(=O)(=O)N1CCCC(NC(=O)[C@H](CCC2CCCCC2)NC(=O)c2ccc(CNC(=O)c3cnc4ccccn34)cc2)C1 (some centres unmarked),"cell-free assay, competition with immobilised ligand",0.1 µM,100%
COc1cnc(Nc2cccc(S(N)(=O)=O)c2)nc1N1CCN(c2ccccc2)CC1,"binding, competition with immobilised ligand",1 µM,78%
NS(=O)(=O)c1cc(NC(=O)C2(c3ccccc3Cl)CC2)ccc1Oc1cccc(Cl)c1,"cell-free assay, competition with immobilised ligand",1 µM,100%
CN1CCN(c2ccc(Nc3nccc(-c4cccc([N+](=O)[O-])c4)n3)cc2C(F)(F)F)CC1,binding,10 µM,33%
O=C(c1ccc(Nc2ncc(Cl)c(-c3cc4ccccc4s3)n2)cc1)N1CCC(N2CCCC2)CC1,"binding, competition with immobilised ligand",1 µM,66%
C=CC(=O)N1CCC(C(=O)NCC(=O)N2CCN(c3nc(-c4cnc(N)nc4C(F)F)nc(N4CCOCC4)n3)CC2)CC1,"binding, competition with immobilised ligand",1 µM,100%
CN([C@@H]1CCc2c(CC(=O)O)c3cc(S(C)(=O)=O)ccc3n2C1)S(=O)(=O)c1ccc(F)cc1,"cell-free assay, competition with immobilised ligand",1 µM,77%
O=C(c1ccc(Nc2nccc(-c3cc4ccccc4s3)n2)cc1)N1CCC(N2CCCC2)CC1,"binding, competition with immobilised ligand",1 µM,99%
CC(=O)c1c(NS(C)(=O)=O)c2cc(-c3ccc(Cl)cc3)c(-c3ccc(Cl)cc3Cl)nc2n(C)c1=O,"cell-free assay, competition with immobilised ligand",1 µM,84%
FC(F)(F)Oc1cccc(-c2cnc3ccc(-c4ccncc4)nn23)c1,"cell-free assay, competition with immobilised ligand",5 µM,59%
CNC(=O)[C@@H]1CC[C@@H](n2c(-c3ccc4cnccc4c3)nc3ccc(C(=O)NCc4cccc(C(N)=O)c4)cc32)C1,"binding, competition with immobilised ligand",1 µM,100%
Cc1cnc(Nc2ccc(C(=O)N3CCC(N4CCCC4)CC3)cc2)nc1-c1cc2ccccc2s1,"binding, competition with immobilised ligand",1 µM,77%
O=C(Nc1c[nH]nc1C(=O)NC1CCNCC1)c1cc(F)cc(F)c1,"binding, competition with immobilised ligand",1 µM,68%
